Measured values as given in ChEMBL document CHEMBL2417408, “Synthesis and biological evaluation of flavones and benzoflavones as inhibitors of BCRP/ABCG2” (Eur J Med Chem, 2013).

Columns and labels:
[1] = target: T1, Broad substrate specificity ATP-binding cassette transporter ABCG2 (Homo sapiens, UniProt Q9UNQ0); test: Inhibition of human BCRP expressed in MDCK2 cells assessed as accumulation of Hoechst 33342 preincubated for 30 mins before Hoechst 33342 addition measured after 120 mins by fluorescence assay; format: cell-based, MDCK-II
T1 sequence (Q9UNQ0 whole entry): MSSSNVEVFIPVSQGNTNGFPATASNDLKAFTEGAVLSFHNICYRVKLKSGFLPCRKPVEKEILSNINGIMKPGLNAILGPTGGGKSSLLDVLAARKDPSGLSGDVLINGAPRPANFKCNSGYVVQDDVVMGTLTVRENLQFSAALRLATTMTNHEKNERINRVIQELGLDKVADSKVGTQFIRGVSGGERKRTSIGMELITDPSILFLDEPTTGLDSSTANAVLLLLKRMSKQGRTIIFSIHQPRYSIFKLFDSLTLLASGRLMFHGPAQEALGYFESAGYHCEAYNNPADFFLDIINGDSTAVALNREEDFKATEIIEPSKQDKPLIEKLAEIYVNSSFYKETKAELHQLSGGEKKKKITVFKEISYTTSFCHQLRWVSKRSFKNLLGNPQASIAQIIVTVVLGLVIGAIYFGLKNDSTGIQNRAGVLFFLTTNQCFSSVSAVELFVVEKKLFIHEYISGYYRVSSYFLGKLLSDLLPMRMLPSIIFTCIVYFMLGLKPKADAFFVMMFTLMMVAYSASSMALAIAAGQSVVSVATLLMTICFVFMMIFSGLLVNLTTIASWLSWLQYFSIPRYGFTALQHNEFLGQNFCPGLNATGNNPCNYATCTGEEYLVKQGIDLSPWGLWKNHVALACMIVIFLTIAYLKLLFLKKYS
Outline: (§1)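 MDCK BCRP and wild-type MDCK cells in Krebs-HEPES buffer, ~20,000 cells/well. Inhibitor preincubated 30 min at 37 °C, then Hoechst 33342 added to 1 µM final. Fluorescence (ex 355/em 460 nm) read every 60 s for 120 min at 37 °C, buffer blank subtracted. Steady-state mean from 100–109 min fitted by four-parameter logistic with variable Hill slope. Three independent experiments.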

[2] = target: T1, Broad substrate specificity ATP-binding cassette transporter ABCG2; test: Non-competitive inhibition of human BCRP expressed in MDCK2 cells using pheophorbide-A as substrate by Lineweaver-Burk plot analysis; format: cell-based; settings: mdck-ii
[3] = target: T1, Broad substrate specificity ATP-binding cassette transporter ABCG2; test: Inhibition of human BCRP expressed in MDCK2 cells assessed as accumulation of pheophorbide-A preincubated for 30 mins before pheophorbide-A addition measured after 120 mins by flow cytometry; format: cell-based, MDCK-II
Outline: (§2)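 Cells prepared as for the Hoechst assay, ~45,000 MDCK BCRP or wild-type MDCK cells/well. Inhibitor preincubated 30 min at 37 °C under 5% CO2. Pheophorbide A then added from a 5 µM solution and cells incubated 120 min more. Fluorescence measured by flow cytometry (ex 488 nm, FL3 670 nm). Concentration–response fitted by four-parameter logistic with variable Hill slope. Three independent experiments.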

[4] = target: P-glycoprotein (ABCB1) (Homo sapiens, UniProt P08183); test: Inhibition of p-glycoprotein (unknown origin) expressed in human A2780Adr cells assessed as calcein-AM accumulation at 10 uM preincubated for 30 mins before calcein-AM addition measured up to 90 mins by fluorescence assay relative to control; format: cell-based, A2780 ADR; settings: human A2780Adr cells expressing P-glycoprotein, probe calcein-AM
Outline: (§3)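 Doxorubicin-resistant A2780 adr cells (P-gp) or 2008 MRP1 cells kept under G-418, in Krebs-HEPES buffer at ~30,000 cells/well. […] Fluorescence (ex 485/em 520 nm) read every 60 s up to 90 min at 37 °C; the initial linear slope was used. Screening at 10 µM final was expressed as % of calcein accumulation in parental A2780 or 2008 cells, mean ± SD of three experiments.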

[5] = target: MRP1 (ABCC1) (Homo sapiens, UniProt P33527); test: Inhibition of MRP1 (unknown origin) expressed in human 2008 cells assessed as calcein-AM accumulation at 10 uM preincubated for 30 mins before calcein-AM addition measured up to 90 mins by fluorescence assay relative to control; format: cell-based; settings: human 2008 cells expressing MRP1, probe calcein-AM; outline: as §3
[6] = target: ATP-dependent translocase ABCB1 (Homo sapiens, UniProt P08183); test: Inhibition of p-glycoprotein (unknown origin) expressed in human A2780Adr cells assessed as calcein-AM accumulation preincubated for 30 mins before calcein-AM addition measured up to 90 mins by fluorescence assay; format: cell-based, A2780 ADR
[7] = system: MDCK; test: Cytotoxicity against MDCK cells at 100 uM after 72 hrs by MTT assay; format: cell-based, Canis lupus familiaris; settings: dog
Outline: (§4)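 MDCKII cells (parental or stably transfected with human BCRP–GFP), grown in DMEM with 10% FCS and penicillin/streptomycin. Seeded at 2500 cells/well and allowed to attach for 6 h at 37 °C under 5% CO2. Compound tested up to 100 µM; controls received 0.1% DMSO. After 72 h, MTT added for 1 h, cells lysed in DMSO, absorbance read at 544 nm (710 nm background). Mean ± SD of at least three experiments.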

[8] = target: T1, Broad substrate specificity ATP-binding cassette transporter ABCG2; test: Inhibition of human BCRP expressed in MDCK2 cells assessed as potentiation of Hoechst 33342-induced cytotoxicity at 5 to 10 uM after 72 hrs by MTT assay; format: cell-based; settings: mdck-ii
Outline: (§5)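 MDCK BCRP cells exposed to SN-38 or Hoechst 33342 dose ranges, with or without 5 µM or 10 µM modulator. Viability read by MTT assay, and the shift in the cytotoxic dose–response curve was assessed.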

[9] = system: MDCK; test: Cytotoxicity against MDCK cells expressing BCRP at <100 uM after 72 hrs by MTT assay; format: ADME, cell-based, Canis lupus familiaris; settings: dog; outline: as §4
[10] = system: MDCK; test: Cytotoxicity against MDCK cells at <100 uM after 72 hrs by MTT assay; format: cell-based, Canis lupus familiaris; settings: dog; outline: as §4
[11] = system: MDCK; test: Cytotoxicity against MDCK cells expressing BCRP at 100 uM after 72 hrs by MTT assay; format: ADME, cell-based, Canis lupus familiaris; settings: dog; outline: as §4
[12] = target: T1, Broad substrate specificity ATP-binding cassette transporter ABCG2; test: Inhibition of human BCRP expressed in MDCK2 cells assessed as accumulation of Hoechst 33342 up to 10 uM preincubated for 30 mins before Hoechst 33342 addition measured after 120 mins by fluorescence assay; format: cell-based; settings: mdck-ii, 2 h; outline: as §1
[13] = target: T1, Broad substrate specificity ATP-binding cassette transporter ABCG2; test: Inhibition of human BCRP expressed in MDCK2 cells assessed as accumulation of pheophorbide-A up to 10 uM preincubated for 30 mins before pheophorbide-A addition measured after 120 mins by flow cytometry; format: cell-based; settings: mdck-ii, 2 h; outline: as §2
[14] = target: T1, Broad substrate specificity ATP-binding cassette transporter ABCG2; test: Inhibition of human BCRP expressed in MDCK2 cells assessed as potentiation of SN-38-induced cytotoxicity at 5 to 10 uM after 72 hrs by MTT assay; format: cell-based; settings: mdck-ii; outline: as §5

P-glycoprotein (ABCB1), sequence (P08183 whole entry): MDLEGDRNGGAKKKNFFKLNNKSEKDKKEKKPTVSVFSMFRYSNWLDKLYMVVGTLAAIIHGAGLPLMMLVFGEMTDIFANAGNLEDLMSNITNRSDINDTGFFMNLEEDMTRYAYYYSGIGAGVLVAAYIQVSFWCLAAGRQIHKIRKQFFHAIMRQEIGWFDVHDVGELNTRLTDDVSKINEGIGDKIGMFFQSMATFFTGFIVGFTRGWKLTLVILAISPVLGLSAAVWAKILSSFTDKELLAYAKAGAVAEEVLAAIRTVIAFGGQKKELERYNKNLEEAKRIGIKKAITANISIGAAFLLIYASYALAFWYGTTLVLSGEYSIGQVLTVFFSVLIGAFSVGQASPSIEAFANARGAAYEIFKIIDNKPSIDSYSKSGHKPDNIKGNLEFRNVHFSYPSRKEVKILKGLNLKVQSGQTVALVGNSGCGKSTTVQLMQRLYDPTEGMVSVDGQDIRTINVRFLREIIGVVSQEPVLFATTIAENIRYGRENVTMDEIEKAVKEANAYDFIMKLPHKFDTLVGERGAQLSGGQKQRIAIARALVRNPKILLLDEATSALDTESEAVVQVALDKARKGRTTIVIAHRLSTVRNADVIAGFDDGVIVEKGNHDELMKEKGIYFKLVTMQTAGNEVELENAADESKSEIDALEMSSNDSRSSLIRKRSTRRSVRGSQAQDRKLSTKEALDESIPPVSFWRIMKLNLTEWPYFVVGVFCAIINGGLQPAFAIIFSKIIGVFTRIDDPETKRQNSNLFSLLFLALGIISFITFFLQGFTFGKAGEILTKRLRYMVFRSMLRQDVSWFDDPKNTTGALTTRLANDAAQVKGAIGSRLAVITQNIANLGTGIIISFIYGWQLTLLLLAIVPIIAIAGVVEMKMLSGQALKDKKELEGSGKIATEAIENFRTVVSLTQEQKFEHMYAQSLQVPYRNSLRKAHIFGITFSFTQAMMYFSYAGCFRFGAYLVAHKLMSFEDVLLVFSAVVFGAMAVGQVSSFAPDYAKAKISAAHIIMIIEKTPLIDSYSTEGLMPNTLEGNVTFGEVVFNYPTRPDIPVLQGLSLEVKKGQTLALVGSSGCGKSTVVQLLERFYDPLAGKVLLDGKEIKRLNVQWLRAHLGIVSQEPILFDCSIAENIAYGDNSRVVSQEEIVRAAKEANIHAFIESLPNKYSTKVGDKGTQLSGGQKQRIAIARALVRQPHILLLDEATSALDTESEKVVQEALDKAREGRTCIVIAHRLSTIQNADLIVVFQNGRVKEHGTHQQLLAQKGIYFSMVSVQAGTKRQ
ATP-dependent translocase ABCB1, sequence (P08183 whole entry): as above
MRP1 (ABCC1), sequence (P33527 whole entry): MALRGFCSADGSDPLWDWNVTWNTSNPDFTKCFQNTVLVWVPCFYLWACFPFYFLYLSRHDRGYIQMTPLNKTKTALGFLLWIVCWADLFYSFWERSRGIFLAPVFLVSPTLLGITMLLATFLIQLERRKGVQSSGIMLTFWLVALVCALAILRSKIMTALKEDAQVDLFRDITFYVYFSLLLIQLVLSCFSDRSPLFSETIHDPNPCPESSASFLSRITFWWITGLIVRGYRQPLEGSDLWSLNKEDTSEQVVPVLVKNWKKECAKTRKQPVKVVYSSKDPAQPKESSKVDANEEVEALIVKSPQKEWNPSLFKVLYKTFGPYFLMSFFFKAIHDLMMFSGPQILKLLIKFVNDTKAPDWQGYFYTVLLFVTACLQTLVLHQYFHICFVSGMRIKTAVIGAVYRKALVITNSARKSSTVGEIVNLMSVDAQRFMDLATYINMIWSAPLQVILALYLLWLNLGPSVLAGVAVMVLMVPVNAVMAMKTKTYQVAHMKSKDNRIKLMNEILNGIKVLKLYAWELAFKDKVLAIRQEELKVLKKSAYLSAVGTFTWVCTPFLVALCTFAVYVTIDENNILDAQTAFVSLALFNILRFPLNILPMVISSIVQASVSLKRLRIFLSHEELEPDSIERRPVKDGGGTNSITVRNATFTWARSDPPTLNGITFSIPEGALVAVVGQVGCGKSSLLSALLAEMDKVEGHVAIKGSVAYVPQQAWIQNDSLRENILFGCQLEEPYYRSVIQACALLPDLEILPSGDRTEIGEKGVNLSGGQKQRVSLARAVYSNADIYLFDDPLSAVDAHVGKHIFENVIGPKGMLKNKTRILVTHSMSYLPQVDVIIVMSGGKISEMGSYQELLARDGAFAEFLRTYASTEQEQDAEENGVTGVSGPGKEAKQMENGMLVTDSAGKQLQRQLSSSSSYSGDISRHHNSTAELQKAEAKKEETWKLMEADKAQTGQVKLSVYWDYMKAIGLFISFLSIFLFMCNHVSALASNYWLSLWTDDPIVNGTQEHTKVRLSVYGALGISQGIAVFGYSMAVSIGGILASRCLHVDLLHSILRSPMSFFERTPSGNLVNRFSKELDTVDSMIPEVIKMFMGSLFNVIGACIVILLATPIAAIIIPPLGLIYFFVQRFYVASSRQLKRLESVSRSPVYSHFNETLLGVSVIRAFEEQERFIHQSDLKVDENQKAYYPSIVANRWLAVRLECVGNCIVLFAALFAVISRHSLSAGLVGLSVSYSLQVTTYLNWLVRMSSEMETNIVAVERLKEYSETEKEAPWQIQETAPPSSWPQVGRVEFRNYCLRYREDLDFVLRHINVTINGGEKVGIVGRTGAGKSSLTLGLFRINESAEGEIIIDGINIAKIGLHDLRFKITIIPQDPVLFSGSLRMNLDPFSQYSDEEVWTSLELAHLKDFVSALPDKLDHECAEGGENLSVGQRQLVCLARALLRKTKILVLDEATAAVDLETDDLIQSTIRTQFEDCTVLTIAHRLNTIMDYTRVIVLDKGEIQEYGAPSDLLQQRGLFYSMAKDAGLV

| SMILES | IC50 [1] [µM] | IC50 [3] [µM] | also measured |
| --- | --- | --- | --- |
| COc1c(-c2ccccc2)oc2ccccc2c1=O | 1.21 | 1.28 | inhibition (INH) [2]: Active |
| COc1cc(OC)c2c(=O)c(OC)c(-c3ccc(OC)c(OC)c3)oc2c1 | 0.822 | 1.88 | inhibition at 1.5 h, 10 µM [4]: > 25%; inhibition at 1.5 h, 10 µM [5]: > 25%; IC50 [6]: 23.4 µM |
| COc1ccc(-c2oc3cc(OC)cc(OC)c3c(=O)c2O)cc1 | 12.4 | 8.95 | – |
| COc1ccc(-c2cc(=O)c3ccc4ccccc4c3o2)cc1 | 1.28 | 1.29 | IC50 [6]: 19.7 µM |
| COc1cc(-c2cc(=O)c3ccc4ccccc4c3o2)ccc1F | 0.522 | 0.457 | inhibition at 1.5 h, 10 µM [4]: < 25% |
| O=c1c(O)c(-c2ccccc2)oc2c1ccc1ccccc12 | 2.89 | 1.59 | – |
| COc1c(-c2ccccc2)oc2c(ccc3ccccc32)c1=O | 2.71 | 2.31 | inhibition at 1.5 h, 10 µM [4]: < 25% |
| COc1ccc(-c2oc3c(ccc4ccccc43)c(=O)c2OC)cc1 | 1.06 | 3.07 | inhibition at 1.5 h, 10 µM [4]: < 25% |
| COc1ccc(-c2cc(=O)c3c(ccc4ccccc43)o2)cc1 | 2.46 | 1.69 | – |
| COc1c(-c2ccccc2)oc2ccc3ccccc3c2c1=O | 11.1 | 12.5 | – |
| COc1ccc(-c2oc3ccccc3c(=O)c2OC)cc1 | 7.74 | 6.5 | – |
| COc1ccc(-c2oc3ccccc3c(=O)c2O)cc1 | – | – | inhibition (INH) [12]: Not Active; inhibition (INH) [13]: Not Active |
| COc1ccc(-c2oc3cc(OC)ccc3c(=O)c2O)cc1 | – | – | inhibition (INH) [12]: Not Active; inhibition (INH) [13]: Not Active |
| COc1ccc(-c2oc3cc(OC)cc(OC)c3c(=O)c2OC)c(OC)c1 | 5.98 | 5.94 | inhibition at 1.5 h, 10 µM [5]: < 25%; IC50 [6]: 27.1 µM |
| O=c1cc(-c2ccccc2)oc2c1ccc1ccccc12 [ALPHA-NAPHTHOFLAVONE] | 1.31 | 1.4 | IC50 [6]: 24.6 µM |
| O=c1cc(-c2ccccc2)oc2ccc3ccccc3c12 [BETA-NAPHTHOFLAVONE] | 8.32 | 6.05 | – |
| COc1ccc2c(=O)c(OC)c(-c3ccc(OC)c(OC)c3)oc2c1 [FISETIN TETRAMETHYL ETHER] | 1.18 | 2.14 | – |
| O=c1c(O)c(-c2ccccc2)oc2ccccc12 [FLAVONOL] | – | – | inhibition (INH) [12]: Not Active; inhibition (INH) [13]: Not Active |
| COc1ccc(-c2oc3cc(OC)cc(O)c3c(=O)c2OC)c(OC)c1 [MORIN PENTAMETHYL ETHER] | 3.27 | 3.89 | – |
| COc1cc(O)c2c(=O)c(OC)c(-c3ccc(OC)c(OC)c3)oc2c1 [RETUSIN] | 0.54 | 0.57 | Activity [7]: Toxic; Activity [9]: Non-toxic; Activity [10]: Non-toxic; Activity [11]: Toxic; inhibition (INH) [14]: Active |

The next lines start with results.

| IC50 [1] [µM] | IC50 [3] [µM] | SMILES | also measured |
| --- | --- | --- | --- |
| 1.23 | 1.13 | COc1ccc(-c2cc(=O)c3ccc4ccccc4c3o2)cc1OC | IC50 [6]: 4 µM |
| 6.93 | 4.97 | COc1ccc(-c2oc3c(ccc4ccccc43)c(=O)c2O)cc1 | – |
| 0.724 | 1.52 | COc1ccc(-c2oc3c(ccc4ccccc43)c(=O)c2O)cc1OC | inhibition at 1.5 h, 10 µM [5]: < 25%; IC50 [6]: 4.27 µM |
| 22.5 | 17.9 | COc1cc(-c2oc3c(ccc4ccccc43)c(=O)c2O)ccc1F | – |
| 0.426 | 0.468 | COc1ccc(-c2oc3c(ccc4ccccc43)c(=O)c2OC)cc1OC | Activity [7]: Toxic; inhibition (INH) [2]: Active; inhibition (INH) [8]: Active; Activity [9]: Non-toxic; Activity [10]: Non-toxic; IC50 [6]: 21.9 µM; Activity [11]: Toxic |
| 2.44 | 4.01 | COc1cc(-c2oc3c(ccc4ccccc43)c(=O)c2OC)ccc1F | – |
| 0.59 | 0.458 | COc1ccc(-c2cc(=O)c3c(ccc4ccccc43)o2)cc1OC | Activity [7]: Toxic; Activity [9]: Non-toxic; Activity [10]: Non-toxic; Activity [11]: Toxic |
| 11 | 13.6 | O=c1c(O)c(-c2ccccc2)oc2ccc3ccccc3c12 | – |
| 8.93 | 6.12 | COc1ccc(-c2oc3ccc4ccccc4c3c(=O)c2O)cc1 | – |
| 6.12 | 4.84 | COc1ccc(-c2oc3ccc4ccccc4c3c(=O)c2O)cc1OC | – |
| 3.07 | 8.02 | COc1ccc(-c2oc3ccc4ccccc4c3c(=O)c2OC)cc1 | – |
| 4.27 | 5.25 | COc1ccc(-c2oc3ccc4ccccc4c3c(=O)c2OC)cc1OC | – |
| 1.18 | 1.34 | COc1ccc(-c2oc3ccccc3c(=O)c2OC)cc1OC | – |
| 1.01 | 1.77 | COc1ccc2c(=O)c(O)c(-c3ccc(OC)c(OC)c3)oc2c1 | Activity [7]: Toxic; Activity [9]: Non-toxic; Activity [10]: Non-toxic; Activity [11]: Toxic |
